Reference: ChEMBL document CHEMBL4433206, “Novel Lysine-Based Thioureas as Mechanism-Based Inhibitors of Sirtuin 2 (SIRT2) with Anticancer Activity in a Colorectal Cancer Murine Model” (J Med Chem, 2019)
Calls of active or inactive are those of the source. No cut-off for these calls is given here.

Assays:
MCF7 = experiment: Growth inhibition of human MCF7 cells after 72 hrs by CellTiter-Blue assay; type: functional; conditions: MCF7, 72 h
MDA-MB-468 = experiment: Growth inhibition of human MDA-MB-468 cells after 72 hrs by CellTiter-Blue assay; type: functional; conditions: MDA-MB-468, 72 h
NCI-H23 = experiment: Growth inhibition of human NCI-H23 cells after 72 hrs by CellTiter-Blue assay; type: functional; conditions: NCI-H23, 72 h
[1] = Toxicity in NSG mouse xenografted with human HCT116 cells harboring KRAS G13D mutant assessed as body weight loss at 100 mg/kg, ip administered daily for 12 days measured during compound dosing; conditions: in vivo, 288 h
[2] = target: T1, NAD-dependent protein deacetylase sirtuin-2 (Homo sapiens) (UniProt Q8IXJ6); experiment: Inhibition of SIRT2 in human HCT116 cells assessed as increase in alpha-tubulin acetylation at 25 uM incubated for 6 hrs by DAPI staining-based laser scanning confocal microscopic analysis; type: cell-based
T1 sequence (whole entry): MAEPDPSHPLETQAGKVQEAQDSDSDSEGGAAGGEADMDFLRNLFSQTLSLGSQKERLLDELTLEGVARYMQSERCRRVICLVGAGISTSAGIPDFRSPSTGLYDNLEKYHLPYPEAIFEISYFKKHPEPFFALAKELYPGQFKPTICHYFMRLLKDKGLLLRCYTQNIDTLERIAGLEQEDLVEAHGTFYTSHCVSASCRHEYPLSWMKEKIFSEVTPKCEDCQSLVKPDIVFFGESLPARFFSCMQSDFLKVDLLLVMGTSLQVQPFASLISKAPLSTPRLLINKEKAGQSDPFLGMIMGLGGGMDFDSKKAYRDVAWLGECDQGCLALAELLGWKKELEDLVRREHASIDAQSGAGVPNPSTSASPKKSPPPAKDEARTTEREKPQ
Method in brief: (§1)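 HCT116 cells were seeded at 400 000 on poly-D-lysine-coated glass-bottom dishes and grown 24 h. Cells were treated with DMSO or inhibitor for 6 h at 37 °C, fixed in ice-cold methanol, and blocked in TBS/0.1% Triton X-100/5% BSA. They were stained with anti-acetyl α-tubulin (1:100, overnight, 4 °C), then Cy3 anti-mouse, and mounted with DAPI. Imaging was by confocal microscopy.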

[3] = target: T2, NAD-dependent protein deacetylase sirtuin-1 (Homo sapiens, UniProt Q96EB6); experiment: Inhibition of human SIRT1 deacetylase activity using acetylated H3K9 as substrate preincubated for 15 mins followed by substrate addition and measured after 3 mins by UV-HPLC analysis
T2 sequence (Q96EB6 whole entry): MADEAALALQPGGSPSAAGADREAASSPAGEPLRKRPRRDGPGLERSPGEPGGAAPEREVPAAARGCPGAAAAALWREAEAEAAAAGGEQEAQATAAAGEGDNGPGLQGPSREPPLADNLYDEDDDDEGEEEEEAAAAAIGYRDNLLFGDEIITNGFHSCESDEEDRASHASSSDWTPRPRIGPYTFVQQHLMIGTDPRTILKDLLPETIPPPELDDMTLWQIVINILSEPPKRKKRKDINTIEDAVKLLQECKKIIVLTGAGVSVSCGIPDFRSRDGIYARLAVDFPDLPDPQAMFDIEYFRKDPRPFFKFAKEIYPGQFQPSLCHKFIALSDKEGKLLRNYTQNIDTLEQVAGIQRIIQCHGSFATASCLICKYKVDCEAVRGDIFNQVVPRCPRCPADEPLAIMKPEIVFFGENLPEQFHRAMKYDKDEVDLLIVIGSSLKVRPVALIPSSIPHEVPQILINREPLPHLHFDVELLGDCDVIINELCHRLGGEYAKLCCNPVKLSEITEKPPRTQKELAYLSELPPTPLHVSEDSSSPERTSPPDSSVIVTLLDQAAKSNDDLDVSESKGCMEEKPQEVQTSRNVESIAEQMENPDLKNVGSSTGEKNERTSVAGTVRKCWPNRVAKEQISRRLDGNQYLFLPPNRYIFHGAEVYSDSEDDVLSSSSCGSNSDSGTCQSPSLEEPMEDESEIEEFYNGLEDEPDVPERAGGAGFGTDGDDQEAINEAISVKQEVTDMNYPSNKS

HCT-116 [4] = experiment: Inhibition of anchorage-independent cell growth in human HCT116 cells assessed as reduction in colony formation at >=10 uM incubated for 5 days followed by compound re-addition and measured after 9 to 11 days by nitro blue tetrazolium chloride-based soft agar colony formation assay relative to control; type: functional
Method in brief: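 HCT116 cells were mixed at 500 cells/mL into 0.3% agar growth layer over a 0.6% agar base layer (McCoy's medium, 10% calf serum). Both layers held inhibitor at 2.5–50 μM final. Wells were run in triplicate at 37 °C. Inhibitor-containing growth layer was added again at day 5. At 9–11 days, nitro blue tetrazolium was added overnight and colonies were imaged and counted.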

SW948 = experiment: Growth inhibition of human SW948 cells after 72 hrs by CellTiter-Blue assay; type: functional; conditions: SW948, 72 h
[5] = target: T3, NAD-dependent protein deacetylase sirtuin-2 (Homo sapiens, UniProt Q8IXJ6); experiment: Inhibition of recombinant human N-terminal His6-tagged/SUMO-fused SIRT2 (38 to 356 residues) expressed in Escherichia coli BL21 assessed as reduction in deacetylase activity using acetylated H3K9 as substrate preincubated for 15 mins followed by substrate addition and measured after 6 mins by UV-HPLC analysis
T3 sequence (Q8IXJ6 whole entry): T1 sequence (whole entry)

MDA-MB-231 = experiment: Growth inhibition of human MDA-MB-231 cells after 72 hrs by CellTiter-Blue assay; type: functional; conditions: MDA-MB-231, 72 h
[6] = target: T4, NAD-dependent protein deacetylase sirtuin-1 (Homo sapiens) (UniProt Q96EB6); experiment: Inhibition of SIRT1 in Trichostatin A treated human HCT116 cells assessed as increase in acetylated p53 K382 level at 10 to 50 uM after 6 hrs by Western blot analysis
T4 sequence (whole entry): T2 sequence (Q96EB6 whole entry)
Method in brief: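 HCT116 cells were seeded at 400 000 per well, grown 24 h, then cotreated with 400 nM TSA and inhibitor (25 μM, or 10–50 μM) for 6 h at 37 °C. Cells were lysed in 4% SDS buffer, pH 7.4. 50 μg of lysate was resolved by 12% SDS-PAGE and blotted for acetyl-p53 K382 antibody, with β-actin as loading control. Detection was by ECL.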

[7] = Toxicity in NSG mouse xenografted with human HCT116 cells harboring KRAS G13D mutant assessed as body weight loss at 100 mg/kg, ip administered daily for 12 days measured during compound dosing; type: organism-based; conditions: in vivo, 288 h
HCT-116 [8] = experiment: Antitumor activity against human HCT116 cells harboring KRAS G13D mutant xenografted in NSG mouse assessed as tumor growth inhibition by measuring reduction in tumor volume at 100 mg/kg, ip administered daily for 12 days and measured post-last dose relative to control; type: functional; conditions: HCT-116, ip, 288 h, read-out: TGI
Method in brief: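 NSG mice, female and male, about 4–8 weeks old, were implanted with 1 × 10⁶ HCT116 cells on both sides of the abdomen. Tumours grew 3–5 days until visible. Compound was given ip daily for 12 days in vehicle containing 10% DMSO and 10% Kolliphor EL (dosing solution 10 mg/mL); control mice received vehicle. Tumour volume was measured daily; tumours were excised and weighed on the last day. Unpaired two-tailed t-test.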

[9] = target: T1, NAD-dependent protein deacetylase sirtuin-2 (Homo sapiens); experiment: Inhibition of SIRT2 in human HCT116 cells assessed as increase in alpha-tubulin acetylation at 50 uM incubated for 6 hrs by DAPI staining-based laser scanning confocal microscopic analysis; type: cell-based; method in brief: as §1

## CCCCCCCCNC(=S)NCCCC[C@H](NC(=O)OCc1ccccc1)C(=O)Nc1ccccc1
MCF7
  GI50: 42.6 µM
MDA-MB-468
  GI50: 26.1 µM
NCI-H23
  GI50: 35.8 µM
[1]
  Activity: Non-Toxic
[2]
  inhibition: Active
[3]
  IC50: 11 µM
HCT-116 [4]
  growth inhibition (GI): 100%
SW948
  GI50: 30 µM
[5]
  IC50: 0.061 µM
MDA-MB-231
  GI50: 27.2 µM
[6]
  inhibition: inactive
[7]
  Activity: Non-Toxic
HCT-116 [8]
  inhibition in vivo at 100 mg/kg: 80%
[9]
  inhibition: Active

## CCCCCCCCCCNC(=S)NCCCC[C@H](NC(=O)OCc1ccccc1)C(=O)Nc1ccccc1
MCF7
  GI50: 18.4 µM
MDA-MB-468
  GI50: 13.4 µM
NCI-H23
  GI50: 15.6 µM
[1]
  Activity: Non-Toxic
[2]
  inhibition: Active
[3]
  IC50: > 200 µM
HCT-116 [4]
  growth inhibition (GI): 100%
SW948
  GI50: 12.8 µM
[5]
  IC50: 0.15 µM
MDA-MB-231
  GI50: 14.8 µM
[6]
  inhibition: inactive
[7]
  Activity: Non-Toxic
HCT-116 [8]
  inhibition in vivo at 100 mg/kg: 37%
[9]
  inhibition: Active
